From the M2OR odorant receptor database
Substitutions are numbered along the chain they refer to.

Experiments:
Conditions in all cases: stereoisomer not certain
[1] = target: T1, OR10R2 (Homo sapiens) (UniProt Q8NGX6)
T1 sequence (whole entry): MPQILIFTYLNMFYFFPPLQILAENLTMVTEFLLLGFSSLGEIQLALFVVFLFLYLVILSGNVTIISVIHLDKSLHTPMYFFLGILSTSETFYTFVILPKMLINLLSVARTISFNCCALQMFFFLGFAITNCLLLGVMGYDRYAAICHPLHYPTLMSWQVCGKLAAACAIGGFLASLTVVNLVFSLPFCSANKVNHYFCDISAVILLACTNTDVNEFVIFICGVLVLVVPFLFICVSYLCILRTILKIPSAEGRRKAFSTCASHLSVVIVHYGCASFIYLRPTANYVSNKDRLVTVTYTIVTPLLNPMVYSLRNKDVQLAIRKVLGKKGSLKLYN
How it was run: (§1)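 Values were gathered from published papers (main text and supplementary material), with extra details requested from the original authors when needed, and checked for typos and inconsistencies. Each receptor–molecule pair is called responsive (active) if the original authors judged the measured signal statistically different from baseline, and non-responsive (inactive) otherwise. Assay methods varied by source, often transient mammalian cell-line luciferase assays. Recorded details include cell line, G-protein, co-transfected protein and tags.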

[2] = target: T2, OR10S1 (Homo sapiens) (UniProt Q8NGN2)
T2 sequence (whole entry): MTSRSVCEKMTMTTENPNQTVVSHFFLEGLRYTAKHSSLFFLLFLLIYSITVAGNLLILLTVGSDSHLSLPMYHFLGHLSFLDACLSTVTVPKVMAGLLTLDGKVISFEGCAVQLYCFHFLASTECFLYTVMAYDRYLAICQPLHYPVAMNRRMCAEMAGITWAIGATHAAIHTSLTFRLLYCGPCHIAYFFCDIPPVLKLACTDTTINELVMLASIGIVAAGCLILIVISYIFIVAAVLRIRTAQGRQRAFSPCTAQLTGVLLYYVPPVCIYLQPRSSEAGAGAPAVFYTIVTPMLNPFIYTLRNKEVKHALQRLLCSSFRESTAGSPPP
How it was run: as §1

[3] = target: T3, OR10T2 (Homo sapiens) (UniProt Q8NGX3)
T3 sequence (whole entry): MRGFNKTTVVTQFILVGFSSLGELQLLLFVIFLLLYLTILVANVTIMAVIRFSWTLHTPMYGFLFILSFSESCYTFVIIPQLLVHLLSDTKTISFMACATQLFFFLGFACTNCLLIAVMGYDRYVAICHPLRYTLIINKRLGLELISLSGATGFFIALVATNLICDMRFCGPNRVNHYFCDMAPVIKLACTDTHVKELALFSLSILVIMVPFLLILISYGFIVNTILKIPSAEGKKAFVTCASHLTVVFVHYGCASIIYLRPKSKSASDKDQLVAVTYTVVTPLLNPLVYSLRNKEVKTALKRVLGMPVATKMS
How it was run: as §1

[4] = target: T4, OR10V1 (Homo sapiens) (UniProt Q8NGI7)
T4 sequence (whole entry): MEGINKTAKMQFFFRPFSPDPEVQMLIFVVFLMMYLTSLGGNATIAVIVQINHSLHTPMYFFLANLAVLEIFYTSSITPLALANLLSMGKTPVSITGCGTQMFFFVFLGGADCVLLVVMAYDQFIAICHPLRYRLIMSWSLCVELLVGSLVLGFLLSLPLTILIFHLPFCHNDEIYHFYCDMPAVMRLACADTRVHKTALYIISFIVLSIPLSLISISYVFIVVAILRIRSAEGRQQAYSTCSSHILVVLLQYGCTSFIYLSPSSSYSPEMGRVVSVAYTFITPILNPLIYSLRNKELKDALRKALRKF
How it was run: as §1

[5] = target: T5, OR10W1 (Homo sapiens) (UniProt Q8NGF6)
T5 sequence (whole entry): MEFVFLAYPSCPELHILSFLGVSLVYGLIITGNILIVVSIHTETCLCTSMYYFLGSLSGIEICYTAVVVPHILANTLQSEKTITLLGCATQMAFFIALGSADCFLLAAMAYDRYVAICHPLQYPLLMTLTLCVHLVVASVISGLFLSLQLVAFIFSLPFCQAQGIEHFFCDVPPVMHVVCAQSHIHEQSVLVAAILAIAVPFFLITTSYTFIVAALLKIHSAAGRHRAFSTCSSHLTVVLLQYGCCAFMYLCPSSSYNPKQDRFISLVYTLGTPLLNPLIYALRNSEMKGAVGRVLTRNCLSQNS
How it was run: as §1

[6] = target: T6, OR10X1 (Homo sapiens) (UniProt Q8NGY0)
T6 sequence (whole entry): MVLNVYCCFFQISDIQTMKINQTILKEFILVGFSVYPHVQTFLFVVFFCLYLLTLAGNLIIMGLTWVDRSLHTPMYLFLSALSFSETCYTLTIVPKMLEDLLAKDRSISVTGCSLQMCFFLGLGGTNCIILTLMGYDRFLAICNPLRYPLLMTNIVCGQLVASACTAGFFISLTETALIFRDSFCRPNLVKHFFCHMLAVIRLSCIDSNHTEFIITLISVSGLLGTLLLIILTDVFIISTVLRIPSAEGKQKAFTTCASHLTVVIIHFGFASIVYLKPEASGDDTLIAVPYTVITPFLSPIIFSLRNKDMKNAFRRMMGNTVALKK
How it was run: as §1

[7] = target: T7, OR10Z1 (Homo sapiens) (UniProt Q8NGY1)
T7 sequence (whole entry): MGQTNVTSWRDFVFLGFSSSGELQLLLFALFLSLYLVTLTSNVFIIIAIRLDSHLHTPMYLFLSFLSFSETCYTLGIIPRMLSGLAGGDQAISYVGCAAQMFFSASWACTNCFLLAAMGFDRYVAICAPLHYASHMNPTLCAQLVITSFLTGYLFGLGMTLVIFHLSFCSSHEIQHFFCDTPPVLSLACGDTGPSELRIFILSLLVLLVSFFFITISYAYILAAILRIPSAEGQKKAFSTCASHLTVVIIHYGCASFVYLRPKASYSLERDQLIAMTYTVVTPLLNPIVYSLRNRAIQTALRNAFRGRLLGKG
How it was run: as §1

[8] = target: T8, OR11A1 (Homo sapiens) (UniProt Q9GZK7)
T8 sequence (whole entry): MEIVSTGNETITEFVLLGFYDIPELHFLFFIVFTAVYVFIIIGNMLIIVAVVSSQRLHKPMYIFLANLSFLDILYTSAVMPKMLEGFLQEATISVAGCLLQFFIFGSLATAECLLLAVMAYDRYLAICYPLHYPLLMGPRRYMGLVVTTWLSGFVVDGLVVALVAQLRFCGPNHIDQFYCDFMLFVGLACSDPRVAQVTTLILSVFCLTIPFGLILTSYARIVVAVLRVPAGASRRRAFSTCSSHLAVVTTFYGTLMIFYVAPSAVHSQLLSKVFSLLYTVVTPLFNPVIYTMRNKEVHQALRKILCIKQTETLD
How it was run: as §1

[9] = target: T9, OR11G2 (Homo sapiens) (UniProt Q8NGC1)
T9 sequence (whole entry): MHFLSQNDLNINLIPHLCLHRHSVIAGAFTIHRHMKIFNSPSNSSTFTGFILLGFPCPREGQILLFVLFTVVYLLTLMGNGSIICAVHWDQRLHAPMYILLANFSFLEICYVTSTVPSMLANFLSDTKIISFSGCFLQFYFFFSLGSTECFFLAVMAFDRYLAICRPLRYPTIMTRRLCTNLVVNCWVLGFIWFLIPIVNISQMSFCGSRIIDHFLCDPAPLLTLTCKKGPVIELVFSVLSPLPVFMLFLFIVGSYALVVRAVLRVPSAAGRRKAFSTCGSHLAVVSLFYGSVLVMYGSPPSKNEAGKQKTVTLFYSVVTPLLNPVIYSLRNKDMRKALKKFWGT
How it was run: as §1

[10] = target: T10, OR11H1 (Homo sapiens) (UniProt Q8NG94)
T10 sequence (whole entry): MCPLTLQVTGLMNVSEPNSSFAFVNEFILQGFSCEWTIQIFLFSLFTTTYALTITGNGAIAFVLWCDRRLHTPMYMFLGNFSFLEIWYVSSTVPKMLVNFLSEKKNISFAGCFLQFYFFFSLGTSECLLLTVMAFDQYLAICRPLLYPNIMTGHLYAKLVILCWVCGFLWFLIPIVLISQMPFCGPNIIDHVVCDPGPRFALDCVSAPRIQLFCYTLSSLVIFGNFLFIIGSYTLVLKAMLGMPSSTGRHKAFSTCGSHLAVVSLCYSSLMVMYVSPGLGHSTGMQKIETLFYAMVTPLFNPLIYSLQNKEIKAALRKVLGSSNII
How it was run: as §1

[11] = target: T11, OR11H12 (Homo sapiens) (UniProt B2RN74)
T11 sequence (whole entry): T10 sequence (whole entry) with S33T, R68W, Y156C, M240V
How it was run: as §1

[12] = target: T12, OR11H2 (Homo sapiens) (UniProt Q8NH07)
T12 sequence (whole entry): T10 sequence (whole entry) with Q7H, T49I, M181K, R199L, M240V, S269P
How it was run: as §1

[13] = target: T13, OR11H4 (Homo sapiens) (UniProt Q8NGC9)
T13 sequence (whole entry): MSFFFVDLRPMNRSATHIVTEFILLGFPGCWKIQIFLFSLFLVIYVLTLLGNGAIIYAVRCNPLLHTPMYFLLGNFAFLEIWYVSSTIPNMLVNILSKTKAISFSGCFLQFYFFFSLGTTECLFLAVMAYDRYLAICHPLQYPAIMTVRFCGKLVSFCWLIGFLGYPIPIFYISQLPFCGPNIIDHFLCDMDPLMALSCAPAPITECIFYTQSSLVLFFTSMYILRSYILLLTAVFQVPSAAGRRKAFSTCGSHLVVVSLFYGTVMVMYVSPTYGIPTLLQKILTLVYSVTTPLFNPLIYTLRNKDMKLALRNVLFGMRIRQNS
How it was run: as §1

[14] = target: T14, OR11H6 (Homo sapiens) (UniProt Q8NGC7)
T14 sequence (whole entry): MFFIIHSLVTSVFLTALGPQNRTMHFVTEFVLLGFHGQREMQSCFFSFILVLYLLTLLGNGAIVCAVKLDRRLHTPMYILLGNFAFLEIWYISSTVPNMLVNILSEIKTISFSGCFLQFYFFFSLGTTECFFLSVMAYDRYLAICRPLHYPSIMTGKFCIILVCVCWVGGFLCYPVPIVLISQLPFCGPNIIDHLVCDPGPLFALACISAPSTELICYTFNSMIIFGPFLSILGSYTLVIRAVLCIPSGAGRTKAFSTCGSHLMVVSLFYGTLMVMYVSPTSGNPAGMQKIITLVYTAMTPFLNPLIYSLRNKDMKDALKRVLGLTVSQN
How it was run: as §1

[15] = target: T15, OR11L1 (Homo sapiens) (UniProt Q8NGX0)
T15 sequence (whole entry): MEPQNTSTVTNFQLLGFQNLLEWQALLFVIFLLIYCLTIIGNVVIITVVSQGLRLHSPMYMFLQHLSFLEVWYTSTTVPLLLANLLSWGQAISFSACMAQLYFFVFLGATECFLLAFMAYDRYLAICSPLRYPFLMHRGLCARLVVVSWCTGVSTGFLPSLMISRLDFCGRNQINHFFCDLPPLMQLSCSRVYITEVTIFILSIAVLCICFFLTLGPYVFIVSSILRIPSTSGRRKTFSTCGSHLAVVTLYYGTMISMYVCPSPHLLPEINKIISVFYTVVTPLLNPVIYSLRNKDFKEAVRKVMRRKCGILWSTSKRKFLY
How it was run: as §1

[16] = target: T16, OR12D2 (Homo sapiens) (UniProt P58182)
T16 sequence (whole entry): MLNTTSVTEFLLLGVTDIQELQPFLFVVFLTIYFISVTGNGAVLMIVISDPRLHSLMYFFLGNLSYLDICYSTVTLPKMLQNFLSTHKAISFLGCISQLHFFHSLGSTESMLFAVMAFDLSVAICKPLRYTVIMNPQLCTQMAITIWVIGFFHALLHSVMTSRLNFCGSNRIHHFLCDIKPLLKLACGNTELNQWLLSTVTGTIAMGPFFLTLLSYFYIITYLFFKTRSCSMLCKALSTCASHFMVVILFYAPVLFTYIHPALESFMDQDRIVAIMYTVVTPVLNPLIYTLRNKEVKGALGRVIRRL
How it was run: as §1

[17] = target: T17, OR12D3 (Homo sapiens) (UniProt Q9UGF7)
T17 sequence (whole entry): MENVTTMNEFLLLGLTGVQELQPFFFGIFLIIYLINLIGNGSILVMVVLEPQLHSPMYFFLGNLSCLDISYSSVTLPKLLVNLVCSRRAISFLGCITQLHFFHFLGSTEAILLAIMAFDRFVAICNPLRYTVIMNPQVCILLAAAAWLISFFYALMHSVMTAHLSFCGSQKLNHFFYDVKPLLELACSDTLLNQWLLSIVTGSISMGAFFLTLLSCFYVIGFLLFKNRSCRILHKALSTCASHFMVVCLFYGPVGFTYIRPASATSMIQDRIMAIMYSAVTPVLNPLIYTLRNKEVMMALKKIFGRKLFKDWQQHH
How it was run: as §1

[18] = target: T18, OR13A1 (Homo sapiens) (UniProt Q8NGR1)
T18 sequence (whole entry): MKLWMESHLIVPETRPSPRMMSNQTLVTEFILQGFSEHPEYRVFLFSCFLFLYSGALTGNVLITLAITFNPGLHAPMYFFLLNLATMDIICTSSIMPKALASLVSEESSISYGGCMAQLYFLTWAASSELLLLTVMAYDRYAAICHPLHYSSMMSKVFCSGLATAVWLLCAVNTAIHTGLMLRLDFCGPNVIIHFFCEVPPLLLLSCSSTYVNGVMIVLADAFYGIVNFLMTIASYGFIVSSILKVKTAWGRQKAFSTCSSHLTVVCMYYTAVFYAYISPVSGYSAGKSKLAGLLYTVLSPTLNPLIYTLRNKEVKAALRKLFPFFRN
How it was run: as §1

[19] = target: OR11H7 (Homo sapiens) (UniProt Q8NGC8)
Sequence of OR11H7 (Homo sapiens) (Q8NGC8 whole entry): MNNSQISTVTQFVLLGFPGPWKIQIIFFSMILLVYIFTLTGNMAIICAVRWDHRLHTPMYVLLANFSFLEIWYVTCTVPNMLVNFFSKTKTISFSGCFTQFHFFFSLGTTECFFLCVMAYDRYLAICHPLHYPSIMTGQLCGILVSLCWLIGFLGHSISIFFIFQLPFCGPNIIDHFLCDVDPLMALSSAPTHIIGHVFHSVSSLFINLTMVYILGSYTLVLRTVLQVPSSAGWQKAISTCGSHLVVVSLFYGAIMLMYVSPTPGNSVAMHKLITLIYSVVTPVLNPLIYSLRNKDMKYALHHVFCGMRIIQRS
How it was run: as §1

[20] = target: OR12D1 (Homo sapiens) (UniProt P0DN82)
Sequence of OR12D1 (Homo sapiens) (P0DN82 as listed by the source): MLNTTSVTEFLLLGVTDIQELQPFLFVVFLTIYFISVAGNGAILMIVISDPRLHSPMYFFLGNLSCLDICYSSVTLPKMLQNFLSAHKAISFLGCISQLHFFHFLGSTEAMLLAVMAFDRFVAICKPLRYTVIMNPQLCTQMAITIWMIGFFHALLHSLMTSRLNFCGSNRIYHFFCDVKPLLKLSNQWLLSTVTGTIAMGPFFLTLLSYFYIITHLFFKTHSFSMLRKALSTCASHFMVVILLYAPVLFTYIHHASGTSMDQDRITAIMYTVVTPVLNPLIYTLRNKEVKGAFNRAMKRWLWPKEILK
How it was run: as §1

Measured: odorant receptor agonist call

CC1=C(O)C(=O)C(C)O1 (stereo not drawn)
not listed: [19] | [20]
inactive: all other assays above

CC1CCCCCCCCCCCCC(=O)C1 (stereo not drawn)
inactive: all assays above

CC(CO)CS (stereo not drawn)
not listed: [11] | [19] | [20]
inactive: all other assays above

CCC1OC(C)=C(O)C1=O (stereo not drawn)
not listed: [19] | [20]
inactive: all other assays above
